Data from ChEMBL document CHEMBL1131157, “Potent and selective non-cysteine-containing inhibitors of protein farnesyltransferase” (J Med Chem, 1998).

What was measured:
NIH3T3 [1] = experiment: (§1) Inhibition of Ha-Ras processing in NIH3T3 Ras transformed cells.; assay type: functional, cell-based, Homo sapiens; settings: Mus musculus
How it was run: (§2)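 Subconfluent Ras-transformed NIH3T3 cells dosed with compounds; lysates boiled 5 min in Laemmli buffer, resolved on 15% Tris-glycine gel, blotted to nitrocellulose, probed with anti-Ras antibody Y13-238; bands by ECL, quantified by densitometry. Single determinations unless limits given; assay reliability ±50-100%.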

[2] = biological target: Protein farnesyltransferase (Bos taurus, UniProt P29702+P49355); experiment: In vitro inhibition of farnesyltransferase from bovine brain
NIH3T3 [3] = experiment: as §1; assay type: functional, Homo sapiens; settings: Mus musculus, read-out: ED50 (the source's name); how it was run: as §2

Row | IC50 [2] [nM] | Compound | EC50 (NIH3T3 [1]) [nM] | EC50 (NIH3T3 [3]) [nM]
1 | 0.35 | CCc1ccccc1-c1cc(COc2cccnc2)ccc1C(=O)N[C@@H](CCSC)C(=O)O | < 100 | –
2 | 6.8 | CSCC[C@H](NC(=O)c1ccc(CNc2cccnc2)cc1-c1ccccc1)C(=O)O | 10000 | –
3 | 0.61 | CSCC[C@H](NC(=O)c1ccc(COc2cccnc2)cc1-c1ccccc1Cl)C(=O)O | 400 | –
4 | 1000 | COCC[C@H](NC(=O)c1ccc(COc2cccnc2)cc1-c1ccccc1)C(=O)O | – | –
5 | > 1000 | CCCC[C@H](NC(=O)c1ccc(COc2cccnc2)cc1-c1ccccc1)C(=O)O | – | –
6 | 160 | CSCC[C@@H](C(=O)O)N(C)C(=O)c1ccc(CNc2cccnc2)cc1-c1ccccc1 | – | 100000
7 | 0.69 | CSCC[C@H](NC(=O)c1ccc(CSc2cccnc2)cc1-c1ccccc1C)C(=O)O | – | –
8 | 10 | CSCC[C@H](NC(=O)c1ccc(CSc2cccnc2)cc1-c1ccccc1)C(=O)O | 10000 | –
9 | 140 | CSCC[C@@H](NC(=O)c1ccc(CNc2cccnc2)cc1-c1ccccc1)C(=O)O | – | –
10 | – | CSCC[C@H](NC(=O)c1ccc(NC[C@@H](N)CS)cc1-c1ccccc1)C(=O)O | – | 1000
11 | > 1000 | CSC[C@H](NC(=O)c1ccc(COc2cccnc2)cc1-c1ccccc1)C(=O)O | – | –
12 | 0.5 | CSCC[C@H](NC(=O)c1ccc(COc2cccnc2)cc1-c1ccccc1C(F)(F)F)C(=O)O | 300 | –
13 | 17 | CS(=O)(=O)CC[C@H](NC(=O)c1ccc(CNc2cccnc2)cc1-c1ccccc1)C(=O)O | – | 100000
14 | 12 | COc1cccc(-c2cc(COc3cccnc3)ccc2C(=O)N[C@@H](CCSC)C(=O)O)c1 | – | –
15 | 3.3 | COc1ccccc1-c1cc(COc2cccnc2)ccc1C(=O)N[C@@H](CCSC)C(=O)O | 10000 | –
16 | – | COC(=O)[C@H](CCSC)NC(=O)c1ccc(NC[C@@H](N)CS)cc1-c1ccccc1 | – | 200
17 | 360 | CSCC[C@H](NC(=O)c1ccc(COc2cccnc2)cc1-c1ccc(C)cc1)C(=O)O | – | –
18 | > 1000 | CSCC[C@H](NC(=O)c1ccc(NC(=O)c2ccncc2)cc1-c1ccccc1)C(=O)O | – | –
19 | 6.6 | CSCC[C@H](NC(=O)c1ccc(OCc2cccnc2)cc1-c1ccccc1)C(=O)O | – | –
20 | 4.3 | CSCC[C@H](NC(=O)c1ccc(COc2cccnc2)cc1-c1ccccc1)C(=O)O | 5000 | –
21 | > 1000 | CSCC[C@H](NC(=O)c1ccc(NC(=O)c2ccccn2)cc1-c1ccccc1)C(=O)O | – | –
22 | 550 | CSCC[C@H](NC(=O)c1ccc(CS(=O)(=O)c2cccnc2)cc1-c1ccccc1)C(=O)O | – | –
23 | 70 | CSCC[C@H](NC(=O)c1ccc(NC(=O)c2cccnc2)cc1-c1ccccc1)C(=O)O | 50000 | –
24 | 5.4 | CSCC[C@H](NC(=O)c1ccc(COc2cccnc2)cc1-c1cccc(C)c1)C(=O)O | – | –
25 | 48 | NC(=O)CC[C@H](NC(=O)c1ccc(COc2cccnc2)cc1-c1ccccc1)C(=O)O | – | –
26 | 1.5 | CSCC[C@H](NC(=O)c1ccc(NCc2cccnc2)cc1-c1ccccc1C)C(=O)O | – | –
27 | 1.6 | CSCC[C@H](NC(=O)c1ccc(NC(=O)c2cccnc2)cc1-c1ccccc1C)C(=O)O | – | –
28 | 0.4 | CSCC[C@H](NC(=O)c1ccc(COc2cccnc2)cc1-c1ccccc1C)C(=O)O | 350 | –
29 | 230 | COc1ccc(-c2cc(COc3cccnc3)ccc2C(=O)N[C@@H](CCSC)C(=O)O)cc1 | – | –
30 | 20 | CSCC[C@H](NC(=O)c1ccc(NCc2cccnc2)cc1-c1ccccc1)C(=O)O | 40000 | –
